Measured values published in ChEMBL document CHEMBL1123083, “Synthesis and antiherpetic activity of (S)-, (R)-, and (+/-)-9-[(2,3-dihydroxy-1-propoxy)methyl]guanine, linear isomers of 2'-nor-2'-deoxyguanosine” (J Med Chem, 1985).
Values after ≈ are worked out from the molar mass of the structure shown. Active and inactive are the calls of the source. No cut-off for these calls is given here.

Assays:
Human alphaherpesvirus 1 [1] = experiment: Efficacy was evaluated against Systemic HSV-1 infection in mice at a daily dose of 0.8 mg/kg administered subcutaneously.; assay type: ADME, organism-based; design: dose 0.8 mg/kg, route subcutaneous; settings: mouse, in vivo, sc
Method in brief: (§1)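 ICR/Ha mice (10–20 g, mixed sex) were infected intraperitoneally with 50–100 LD50 of HSV-1 Schooler. Subcutaneous dosing of 0.1 mL twice daily for 4 days started immediately after infection. Groups were of about 10 mice. Survival was recorded daily for 15 days and reported as survivors/total and mean survival time (95% CI). Transformed survival times were compared with placebo-treated infected mice (p < 0.05).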

Human alphaherpesvirus 1 [2] = experiment: Efficacy was evaluated against Oraficial HSV-1 infection in mice with lesions administered topically at a dose 1 mg/kg per day; Tested mice 10; assay type: ADME, organism-based; settings: mouse, in vivo
Method in brief: (§2)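 Mice were infected orofacially with HSV-1 strain S. Each treatment was 10 μL of compound at the stated percent concentration in a hydroalcoholic vehicle. Application began 3 h after infection and was repeated at 3-h intervals: three treatments on day 1 and four on each of the next 2 days. Lesion incidence and average lesion score were read on day 7 (95% CI). Significance was judged against placebo (p < 0.05).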

Human alphaherpesvirus 1 [3] = experiment: Efficacy was evaluated against Systemic HSV-1 infection in mice at a daily dose of 3.1 mg/kg administered orally.; assay type: ADME, organism-based; design: dose 3.1 mg/kg; settings: mouse, in vivo, po
Method in brief: (§3)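 Mixed-sex ICR/Ha mice (10–20 g) were infected intraperitoneally with 50–100 LD50 of HSV-1 Schooler. Oral dosing of 0.1 mL twice daily for 7 days began immediately after infection. Groups were of about 10 mice. Deaths were recorded daily for 15 days, giving survivors/total and mean survival time with 95% CI. Significance was judged against placebo-treated infected mice using transformed survival times.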

Human alphaherpesvirus 2 = experiment: In vitro anti viral activity tested against HSV-2(Curtis) virus on Rabbit kidney cell cultures; 1-3; assay type: functional; settings: Human alphaherpesvirus 2, kidney; read-out: ED50 (the source's name)
Method in brief: (§4)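 Confluent primary rabbit kidney monolayers were preincubated with serial drug dilutions in EMEM with 2% fetal calf serum and neomycin. They were then challenged with about 10 TCID50 of HSV-1 Schooler or HSV-2 Curtis and incubated at 37 °C. Cytopathology was scored on day 5. ED50 is the concentration preventing cytopathology in half of the infected cultures.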

Human alphaherpesvirus 1 [4] = experiment: Efficacy was evaluated against Systemic HSV-1 infection in mice at a daily dose of 50 mg/kg administered orally; Tested mice 10; assay type: organism-based; design: dose 50 mg/kg; settings: mouse, in vivo, po; method in brief: as §3
Human alphaherpesvirus 1 [5] = experiment: Efficacy was evaluated against Oraficial HSV-1 infection in mice with lesions administered orally at a dose 12.5 mg/kg per day.; assay type: ADME, organism-based; design: route oral; settings: mouse, in vivo, po
Method in brief: (§5)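 HSV-1 strain S inoculated in the orofacial area of mice as previously described. Half-daily doses given by gavage 8 h apart, starting 3 h after infection, for 7 days. On day 7 after infection, mice with lesions per group and average lesion score were recorded (95% confidence interval). Significance was judged against placebo-treated infected mice (p < 0.05).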

Human alphaherpesvirus 1 [6] = experiment: Efficacy was evaluated against Systemic HSV-1 infection in mice at a daily dose of 3.1 mg/kg administered orally; Tested mice 10; assay type: organism-based; design: dose 3.1 mg/kg; settings: mouse, in vivo, po; method in brief: as §3
Human alphaherpesvirus 1 [7] = experiment: Efficacy was evaluated against Systemic HSV-1 infection in mice at a daily dose of 12.5 mg/kg administered orally; Tested mice 9; assay type: organism-based; design: dose 12.5 mg/kg; settings: mouse, in vivo, po; method in brief: as §3
Human alphaherpesvirus 1 [8] = experiment: Efficacy was evaluated against Systemic HSV-1 infection in mice at a daily dose of 0.8 mg/kg administered subcutaneously; Tested mice 10; assay type: organism-based; design: dose 0.8 mg/kg, route subcutaneous; settings: mouse, in vivo, sc; method in brief: as §1
Human alphaherpesvirus 1 [9] = experiment: Efficacy was evaluated against Oraficial HSV-1 infection in mice with lesions administered topically at a dose 0.06 mg/kg per day.; assay type: ADME, organism-based; settings: mouse, in vivo; method in brief: as §2
Human alphaherpesvirus 1 [10] = experiment: Efficacy was evaluated against Oraficial HSV-1 infection in mice with lesions administered orally at a dose 50 mg/kg per day.; assay type: ADME, organism-based; design: route oral; settings: mouse, in vivo, po; method in brief: as §5
Human alphaherpesvirus 1 [11] = experiment: Efficacy was evaluated against Systemic HSV-1 infection in mice at a daily dose of 12.5 mg/kg administered subcutaneously; Tested mice 10; assay type: organism-based; design: dose 12.5 mg/kg, route subcutaneous; settings: mouse, in vivo, sc; method in brief: as §1
Human alphaherpesvirus 1 [12] = experiment: Efficacy was evaluated against Oraficial HSV-1 infection in mice with lesions administered orally at a dose 12.5 mg/kg per day; Tested mice 10; assay type: organism-based; design: route oral; settings: mouse, in vivo, po; method in brief: as §5
Human alphaherpesvirus 1 [13] = experiment: Efficacy was evaluated against Oraficial HSV-1 infection in mice with lesions administered orally at dose 0.8 mg/kg per day; Tested mice 10; assay type: ADME, organism-based; design: route oral; settings: mouse, in vivo, po; method in brief: as §5
Human alphaherpesvirus 1 [14] = experiment: Efficacy was evaluated against Systemic HSV-1 infection in mice at a daily dose of 12.5 mg/kg administered orally.; assay type: ADME, organism-based; design: dose 12.5 mg/kg; settings: mouse, in vivo, po; method in brief: as §3
Human alphaherpesvirus 1 [15] = experiment: Efficacy was evaluated against Oraficial HSV-1 infection in mice with lesions administered topically at a dose 0.02 mg/kg per day; Tested mice 10; assay type: ADME, organism-based; settings: mouse, in vivo; method in brief: as §2
Human alphaherpesvirus 1 [16] = experiment: Efficacy was evaluated against Oraficial HSV-1 infection in mice with lesions administered topically at a dose 0.06 mg/kg per day; Tested mice 10; assay type: ADME, organism-based; settings: mouse, in vivo; method in brief: as §2
[17] = tested on: DNA polymerase (Homo sapiens); experiment: Evaluated for DNA polymerase inhibition activity against HeLa cells.
Human alphaherpesvirus 1 [18] = experiment: Efficacy was evaluated against Oraficial HSV-1 infection in mice with lesions administered orally at a dose 50 mg/kg per day; Tested mice 10; assay type: organism-based; design: route oral; settings: mouse, in vivo, po; method in brief: as §5
Human alphaherpesvirus 1 [19] = experiment: Efficacy was evaluated against Systemic HSV-1 infection in mice at a daily dose of 12.5 mg/kg administered subcutaneously.; assay type: ADME, organism-based; design: dose 12.5 mg/kg, route subcutaneous; settings: mouse, in vivo, sc; method in brief: as §1
Human alphaherpesvirus 1 [20] = experiment: Evaluated for DNA polymerase inhibition activity against herpes simplex virus-1 (HSV-1); assay type: functional
Method in brief: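 Step II mixture supplied the phosphorylated test material. Step I: compound with HSV-1 thymidine kinase, 4 h, 37 °C. Step II: then HSV-1-infected HeLa crude extract plus GMP kinase, overnight, 30 °C. A 20 μL sample went to a 1 h, 37 °C DNA polymerase assay at pH 8 with activated salmon sperm DNA, 0.05 mM each dNTP ([³H]dTTP) and infected HeLa extract. (NH₄)₂SO₄ 0.1 M was present for the viral enzyme and omitted for the cellular polymerases. Read-out: TCA-precipitable radioactivity.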

Human alphaherpesvirus 1 [21] = experiment: Efficacy was evaluated against Systemic HSV-1 infection in mice at a daily dose of 50 mg/kg administered orally.; assay type: ADME, organism-based; design: dose 50 mg/kg; settings: mouse, in vivo, po; method in brief: as §3
Human alphaherpesvirus 1 [22] = experiment: Efficacy was evaluated against Systemic HSV-1 infection in mice at a daily dose of 3.1 mg/kg administered subcutaneously.; assay type: ADME, organism-based; design: dose 3.1 mg/kg, route subcutaneous; settings: mouse, in vivo, sc; method in brief: as §1
Human alphaherpesvirus 1 [23] = experiment: Efficacy was evaluated against Oraficial HSV-1 infection in mice with lesions administered topically at a dose 0.02 mg/kg per day.; assay type: ADME, organism-based; settings: mouse, in vivo; method in brief: as §2
Human alphaherpesvirus 1 [24] = experiment: Efficacy was evaluated against Oraficial HSV-1 infection in mice with lesions administered topically at a dose 0.25 mg/kg per day; Tested mice 10; assay type: ADME, organism-based; settings: mouse, in vivo; method in brief: as §2
Human alphaherpesvirus 1 [25] = experiment: Efficacy was evaluated against Oraficial HSV-1 infection in mice with lesions administered topically at a dose 1 mg/kg per day.; assay type: ADME, organism-based; settings: mouse, in vivo; method in brief: as §2
Human alphaherpesvirus 1 [26] = experiment: In vitro anti viral activity tested against HSV-1(Schooler) virus on Rabbit kidney cell cultures; 0.5-1.5; assay type: functional; settings: Human alphaherpesvirus 1, kidney; read-out: ED50 (the source's name); method in brief: as §4
Human alphaherpesvirus 1 [27] = experiment: Efficacy was evaluated against Oraficial HSV-1 infection in mice with lesions administered orally at a dose 0.8 mg/kg per day.; assay type: ADME, organism-based; design: route oral; settings: mouse, in vivo, po; method in brief: as §5
Human alphaherpesvirus 1 [28] = experiment: Efficacy was evaluated against Systemic HSV-1 infection in mice at a daily dose of 3.1 mg/kg administered subcutaneously; Tested mice 10; assay type: ADME, organism-based; design: dose 3.1 mg/kg, route subcutaneous; settings: mouse, in vivo, sc; method in brief: as §1
Human alphaherpesvirus 1 [29] = experiment: Efficacy was evaluated against Oraficial HSV-1 infection in mice with lesions administered topically at a dose 0.25 mg/kg per day.; assay type: ADME, organism-based; settings: mouse, in vivo; method in brief: as §2
Human alphaherpesvirus 1 [30] = experiment: Efficacy was evaluated against Oraficial HSV-1 infection in mice with lesions administered orally at a dose 3.1 mg/kg per day; Tested mice 10; assay type: organism-based; design: route oral; settings: mouse, in vivo, po; method in brief: as §5
Human betaherpesvirus 5 = experiment: In vitro anti viral activity tested against HCMV(AD169) virus on MRC-5 cell monolayers; NA=Not active at 25 ug/mL; assay type: functional, organism-based; settings: MRC5
Method in brief: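 MRC-5 monolayers were infected with HCMV AD169 for 1 h at 37 °C. Compound diluted in maintenance medium was then added and incubation continued for 7 days at 37 °C. Monolayers were stained and plaques counted. ED50 is the concentration reducing plaque number by 50%.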

Compound: Nc1nc(O)c2ncn(COCC(O)CO)c2n1 (single isomer, unassigned; form 2) [listing 1 of 2 here]
- Average survival (Human alphaherpesvirus 1 [1]): 6.7 days
- Mice with lesions (Human alphaherpesvirus 1 [2]): 2
- Average survival (Human alphaherpesvirus 1 [3]): 6.9 days
- EC50 (Human alphaherpesvirus 2): 1 µg/mL (≈ 3.92 µM)
- Survivors (Human alphaherpesvirus 1 [4]): 3
- Average lesion score (Human alphaherpesvirus 1 [5]): 0.75
- Survivors (Human alphaherpesvirus 1 [6]): 0
- Survivors (Human alphaherpesvirus 1 [7]): 0
- Survivors (Human alphaherpesvirus 1 [8]): 0
- Average lesion score (Human alphaherpesvirus 1 [9]): 1.4
- Average lesion score (Human alphaherpesvirus 1 [10]): 0.15
- Survivors (Human alphaherpesvirus 1 [11]): 4
- Mice with lesions (Human alphaherpesvirus 1 [12]): 5
- Mice with lesions (Human alphaherpesvirus 1 [13]): 9
- Average survival (Human alphaherpesvirus 1 [14]): 8.1 days
- Mice with lesions (Human alphaherpesvirus 1 [15]): 9
- Mice with lesions (Human alphaherpesvirus 1 [16]): 6
- Inhibition [17]: 10%
- Mice with lesions (Human alphaherpesvirus 1 [18]): 1
- Average survival (Human alphaherpesvirus 1 [19]): 10.7 days
- Inhibition (Human alphaherpesvirus 1 [20]): 57%
- Average survival (Human alphaherpesvirus 1 [21]): 12.9 days
- Average survival (Human alphaherpesvirus 1 [22]): 7.6 days
- Average lesion score (Human alphaherpesvirus 1 [23]): 2.75
- Mice with lesions (Human alphaherpesvirus 1 [24]): 5
- Average lesion score (Human alphaherpesvirus 1 [25]): 0.4
- EC50 (Human alphaherpesvirus 1 [26]): 0.5 µg/mL (≈ 1.96 µM)
- Average lesion score (Human alphaherpesvirus 1 [27]): 3.45
- Survivors (Human alphaherpesvirus 1 [28]): 1
- Average lesion score (Human alphaherpesvirus 1 [29]): 1.35
- Mice with lesions (Human alphaherpesvirus 1 [30]): 8

Compound: Nc1nc(O)c2ncn(COCC(O)CO)c2n1 (single isomer, unassigned; form 2) [listing 2 of 2 here]
- ED50 (Human betaherpesvirus 5): inactive
